{
  "source": "paper PMC4256430",
  "about": "(Journal of immunology (Baltimore, Md. : 1950), 2010)",
  "molecules": {"B1": {"name": "SAA: serum amyloid A, purchased from PeproTech (protein, UniProt P0DJI8 19-122, looked up)", "Serum amyloid A-1 protein": "RSFFSFLGEAFDGARDMWRAYSDMREANYIGSDKYFHARGNYDAAKRGPGGAWAAEVITDARENIQRFFGHGAEDSLADQAANEWGRSGKDPNHFRPAGLPEKY"}, "B2": {"name": "hrAnxA1: GST-tagged human recombinant annexin A1, produced in Escherichia coli (protein, UniProt P04083 2-346, looked up)", "Annexin A1": "AMVSEFLKQAWFIENEEQEYVQTVKSSKGGPGSAVSPYPTFNPSSDVAALHKAIMVKGVDEATIIDILTKRNNAQRQQIKAAYLQETGKPLDETLKKALTGHLEEVVLALLKTPAQFDADELRAAMKGLGTDEDTLIEILASRTNKEIRDINRVYREELKRDLAKDITSDTSGDFRNALLSLAKGDRSEDFGVNEDLADSDARALYEAGERRKGTDVNVFNTILTTRSYPQLRRVFQKYTKYSKHDMNKVLDLELKGDIEKCLTAIVKCATSKPAFFAEKLHQAMKGVGTRHKALIRIMVSRSEIDMNDIKAFYQKMYGISLCQAILDETKGDYEKILVALCGGN", "modifications": "GST tag"}},
  "key": {"[1]": {"tested_on": "IL-1β–induced Gr1^+ cell recruitment, WT and Fpr2^−/− mice", "assay": "IL-1β–induced air pouch, Gr1^+ cell", "type": "in vivo, mouse", "details": "4 h; for inhibition of IL-1β-promoted Gr1^+ cell recruitment, WT: Ac2–26 dose-dependent, LXA4 and Cpd43 at anti-inflammatory doses, n = 6, p < 0.01"}, "[2]": {"tested_on": "FPR2/ALX", "details": "ref [32]; cited from earlier work"}, "[3]": {"tested_on": "ERK phosphorylation in peritoneal Mϕs (WT and Fpr2^−/−)", "assay": "ERK phosphorylation in Mϕs", "type": "cell-based, mouse", "details": "concentration range, 10 min at 37°C, n = 3; for ERK phosphorylation, Fpr2^−/− Mϕs: Fpr2^−/− Mϕs compared with WT", "outline": "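Peritoneal macrophages from WT littermates and Fpr2−/− mice were equilibrated 30 min in Glutamax DMEM with penicillin/streptomycin, then exposed to ligand concentration ranges for 10 min at 37°C. Lysates underwent SDS-PAGE and PVDF transfer. Blots were probed overnight for phospho-p44/42 and total p44/42 (each 1:1000), with HRP anti-rabbit and ECL detection. Read-out was the phospho-/total ERK ratio, from three distinct cultures (Mann-Whitney U).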"}, "[4]": {"tested_on": "Mϕs (WT and Fpr2^−/−)", "assay": "Mϕ chemotaxis", "type": "cell-based, mouse", "details": "120 min, 37°C, 5-μm pores; for Mϕ chemotaxis, Fpr2^−/− compared with WT: Fpr2^−/− Mϕs, for fMLP at concentrations >1 μM", "outline": "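Macrophages were either bone-marrow-derived (5 d in 20% FCS/30% L929-conditioned DMEM) or peritoneal cells elicited by Biogel (harvested 4 d after i.p. 2% P-100). Cells were suspended at 4 × 10^6/ml in RPMI 1640 with 0.1% BSA. 10^5 cells were placed above 5-μm polycarbonate filters, with stimuli below, for 120 min at 37°C/5% CO2. Migrated cells were quantified by 4 h alamarBlue fluorescence (ex 530–560, em 590 nm) against a macrophage standard curve. Three experiments, each in quadruplicate.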"}, "[5]": {"tested_on": "Fpr2", "details": "cited from earlier work"}, "[6]": {"tested_on": "all FPRs", "details": "in vitro experimental settings; ref [33]; cited from earlier work"}, "[7]": {"tested_on": "Fpr2", "type": "binding, mouse", "details": "WT Mϕs; [125I]-labeled W-peptide", "outline": "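Primary peritoneal macrophages (10 × 10^6 cells/ml in PBS with Ca2+/Mg2+) were incubated with [125I]W-peptide tracer for 1 h on ice. Excess unlabeled W-peptide defined nonspecific binding; specific binding was calculated as total minus nonspecific. Cells were collected on GF/C filters by vacuum filtration and washed three times with ice-cold 10 mM Tris-HCl. Bound counts were read on a γ-counter. The experiment was repeated three times.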"}, "[8]": {"tested_on": "zymosan-elicited Gr1^+ cell influx, WT and Fpr2^−/− mice", "assay": "Zymosan-induced peritonitis, Gr1^+ cell recruitment", "type": "in vivo, mouse", "details": "1 mg i.v. −10 min, zymosan 1 mg i.p., 4 h, n = 6, NS, mean ± SEM", "outline": "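Peritonitis was induced in WT and Fpr2−/− mice with zymosan A, 1 mg i.p. in 0.5 ml PBS. Test protein (1 mg) was given i.v. 10 min before zymosan. Cavities were lavaged at 4 h with PBS containing 25 U/ml heparin and 0.3 mM EDTA. Gr1+ cell influx was quantified by Turk's differential counts and flow cytometry, with percentage of events multiplied by total count per cavity.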"}, "[9]": {"tested_on": "fpr1^−/− mice", "details": "ref [42]; cited from earlier work"}},
  "note": "Entries after “also recorded” stand apart in the source; their conditions may differ. Like-named read-outs stand apart in the source and are kept apart here. No end group written: not given here.",
  "data": [
    {"molecule": "CC(C)c1c(NC(=O)Nc2ccc(Cl)cc2)c(=O)n(-c2ccccc2)n1C", "note": "[Cpd43]", "values": [
      {"measurement": "effect on IL-1β-promoted cell recruitment, Fpr2^−/−", "setting": "[1]; Fpr2^−/− mice, i.v., air pouch", "result": "ineffective"},
      {"measurement": "inhibition of IL-1β-promoted Gr1^+ cell recruitment, WT", "setting": "[1]; WT mice, i.v., air pouch", "result": "50–75%"},
      {"measurement": "FPR2/ALX agonism", "setting": "[2]", "result": "selective nonpeptidic FPR2/ALX agonist"},
      {"measurement": "ERK phosphorylation, WT Mϕs", "setting": "[3]", "result": "concentration-dependent rapid phosphorylation of ERK"}
    ]},
    {"molecule": "C[C@@H]1C[C@H]2[C@@H]3CCC4=CC(=O)C=C[C@]4(C)[C@@]3(F)[C@@H](O)C[C@]2(C)[C@@]1(O)C(=O)COP(=O)([O-])[O-].[Na+].[Na+]", "note": "[dexamethasone, dexamethasone 21-phosphate disodium salt]", "values": [
      {"measurement": "efficacy in air pouch, Fpr2^−/− mice", "setting": "[1]; Fpr2^−/− mice, dexamethasone 0.5 mg/kg i.v. −1 h, IL-1β 20 ng", "result": "reduced efficacy"},
      {"measurement": "Gr1^+ cell infiltrate into air pouch, WT", "setting": "[1]; WT mice, dexamethasone 0.5 mg/kg i.v. −1 h, IL-1β 20 ng", "result": "significantly reduced"}
    ]},
    {"molecule": "formyl-Met-Leu-Phe [fMLP]", "values": [
      {"measurement": "concentration for optimal Mϕ chemotaxis", "setting": "[4]; mean of three experiments in quadruplicate", "result": 1, "unit": "µM"},
      {"measurement": "Mϕ chemotaxis, Fpr2^−/− compared with WT", "setting": "[4]", "result": "attenuated significantly"}
    ]},
    {"molecule": "CCCCC[C@H](O)/C=C/C=C\\C=C\\C=C\\[C@@H](O)[C@@H](O)CCCC(=O)O", "note": "[LXA4, lipoxin A4]", "values": [
      {"measurement": "activation of Fpr2", "setting": "[5]; ref [23]", "result": "known to be activated"},
      {"measurement": "effect on IL-1β-promoted cell recruitment, Fpr2^−/−", "setting": "[1]; Fpr2^−/− mice, i.v., air pouch", "result": "ineffective"},
      {"measurement": "inhibition of IL-1β-promoted Gr1^+ cell recruitment, WT", "setting": "[1]; WT mice, i.v., air pouch", "result": "50–75%"}
    ]},
    {"molecule": "Ac-AMVSEFLKQAWIENEEQEYVVQTVK [Ac2–26]", "values": [
      {"measurement": "activation of FPRs", "setting": "[6]", "result": "known to activate all FPRs"}
    ]},
    {"molecule": "WKYMVm [W-peptide]", "values": [
      {"measurement": "ligand activity / affinity at Fpr2", "setting": "[5]; high-affinity ligand, ref [30]", "result": "high-affinity ligand for Fpr2"},
      {"measurement": "ERK phosphorylation, Fpr2^−/− Mϕs", "setting": "[3]", "result": "absent"},
      {"measurement": "ERK phosphorylation, WT Mϕs", "setting": "[3]", "result": "concentration-dependent rapid phosphorylation of ERK"},
      {"measurement": "binding sites revealed by Scatchard plot", "setting": "[7]", "result": "both high- and low-affinity binding sites"}
    ]},
    {"molecule": "B1", "values": [
      {"measurement": "activation of Fpr2", "setting": "[5]; ref [22]", "result": "known to be activated"},
      {"measurement": "effect on IL-1β-promoted cell recruitment, Fpr2^−/−", "setting": "[1]; Fpr2^−/− mice, i.v., air pouch", "result": "did not share this response"},
      {"measurement": "increase in number of cells recruited by IL-1β over control", "setting": "[1]; WT mice, i.v., air pouch, control values of 3.0 ± 0.4 × 10^6 per cavity", "result": 1.5, "unit": "fold"},
      {"measurement": "ERK phosphorylation, Fpr2^−/− Mϕs", "setting": "[3]", "result": "unchanged; also recorded: retained; also recorded: not diminished"},
      {"measurement": "Mϕ chemotaxis, Fpr2^−/− compared with WT", "setting": "[4]", "result": "absent"},
      {"measurement": "Mϕ chemotaxis, WT", "setting": "[4]; WT Mϕs", "result": "promoted consistently"}
    ]},
    {"molecule": "B2", "values": [
      {"measurement": "inhibition of PMN accumulation in air pouch, Fpr2^−/− mice", "setting": "[1]; Fpr2^−/− mice, i.v. −10 min, IL-1β 20 ng, NS", "result": "25–30%"},
      {"measurement": "inhibition of PMN accumulation in air pouch, dose dependence", "setting": "[1]; WT mice, i.v. −10 min, IL-1β 20 ng", "result": "dose-response inhibition"},
      {"measurement": "reduction of Gr1^+ cell content in peritoneal fluids, Fpr2^−/−", "setting": "[8]", "result": "−5 ± 12", "unit": "%"},
      {"measurement": "anti-migratory action in fpr1^−/− mice", "setting": "[9]", "result": "a high proportion of the anti-migratory action of hrAnxA1 is retained"}
    ]}
  ]
}
